Assay results published in ChEMBL document CHEMBL4346672, “Antimicrobial and KPC/AmpC inhibitory activity of functionalized benzosiloxaboroles” (Eur J Med Chem, 2019).

Tests used:
[1] = system: Klebsiella pneumoniae; assay: Inhibition of beta lactamase KPC-3 in Klebsiella pneumoniae 83 assessed as potentiation of ceftazidime-induced antibacterial activity by measuring ceftazidime MIC at 16 mg/L incubated for 18 hrs by broth dilution method (reference value: >[…] mg/L)
[2] = system: Acinetobacter baumannii; assay: Inhibition of beta lactamase OXA-24 in Acinetobacter baumannii 181 assessed as potentiation of meropenem-induced antibacterial activity by measuring meropenem MIC at 16 mg/L incubated for 18 hrs by broth dilution method (reference value: […] mg/L)
[3] = system: Klebsiella pneumoniae 700603; assay: (§1) Inhibition of extended-spectrum beta lactamase in Klebsiella pneumoniae ATCC 700603 assessed as potentiation of cefotaxime-induced antibacterial activity by measuring diameter of zone inhibition at 0.3 mg incubated for 18 hrs in presence of 10 ug cefotaxime by CLSI disc diffusion method (Rvb=19 mm)
Procedure, shortened: (§2)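 EUCAST ESBL combination disc test on Mueller-Hinton agar. Zones were compared between a ceftazidime or cefotaxime disc alone and the same disc plus agent at 0.3 mg per disc. Clavulanic acid discs at 0.01 mg per disc served as reference. Plates were incubated at 35 °C for 18 h. A difference of at least 5 mm was counted as inhibition.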

[4] = system: Acinetobacter baumannii; assay: Inhibition of beta lactamase OXA-24 in Acinetobacter baumannii 181 assessed as potentiation of ceftazidime-induced antibacterial activity by measuring ceftazidime MIC at 16 mg/L incubated for 18 hrs by broth dilution method (reference value: >[…] mg/L)
[5] = system: Klebsiella pneumoniae; assay: Inhibition of beta lactamase SHV-12 in Klebsiella pneumoniae ATCC 700603 assessed as potentiation of ceftazidime-induced antibacterial activity by measuring ceftazidime MIC at 16 mg/L incubated for 18 hrs by broth dilution method (reference value: […] mg/L)
[6] = system: Klebsiella pneumoniae; assay: Inhibition of beta lactamase CMY-2 in Klebsiella pneumoniae 78 assessed as potentiation of ceftazidime-induced antibacterial activity by measuring ceftazidime MIC at 16 mg/L incubated for 18 hrs by broth dilution method (reference value: >[…] mg/L)
[7] = system: Klebsiella pneumoniae ATCC BAA-1705; assay: Inhibition of beta lactamase KPC-2 in Klebsiella pneumoniae ATCC BAA 1705 assessed as potentiation of meropenem-induced antibacterial activity by measuring meropenem MIC at 16 mg/L incubated for 18 hrs by broth dilution method (reference value: […] mg/L)
[8] = system: Pseudomonas aeruginosa; assay: Inhibition of beta lactamase AmpC in Pseudomonas aeruginosa 700 assessed as potentiation of ceftazidime-induced antibacterial activity by measuring ceftazidime MIC at 16 mg/L incubated for 18 hrs by broth dilution method (reference value: >[…] mg/L)
[9] = system: Klebsiella pneumoniae; assay: Inhibition of beta lactamase KPC-3 in Klebsiella pneumoniae 83 assessed as potentiation of meropenem-induced antibacterial activity by measuring meropenem MIC at 16 mg/L incubated for 18 hrs by broth dilution method (reference value: […] mg/L)
[10] = system: Klebsiella pneumoniae ATCC BAA-1705; assay: Inhibition of beta lactamase KPC in Klebsiella pneumoniae ATCC BAA 1705 assessed as potentiation of meropenem-induced antibacterial activity by measuring diameter of zone inhibition at 0.3 mg incubated for 18 hrs in presence of 10 ug meropenem by CLSI disc diffusion method (Rvb=[…] mm)
[11] = system: Pseudomonas aeruginosa; assay: Inhibition of beta lactamase AmpC in Pseudomonas aeruginosa MUW 700 assessed as potentiation of ceftazidime-induced antibacterial activity by measuring diameter of zone inhibition at 0.3 mg incubated for 18 hrs in presence of 30 ug ceftazidime by CLSI disc diffusion method (Rvb=11 mm)
Procedure, shortened: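 AmpC combination disc test on Mueller-Hinton agar, following EUCAST guidance and Yagi et al. Inhibition zones were compared between a CAZ-30 disc and a ceftazidime disc plus agent or PBA, each at 0.3 mg per disc. Plates were incubated at 35 °C for 18 h. A zone difference of at least 5 mm was counted as inhibition.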

[12] = system: Escherichia coli; assay: Inhibition of beta lactamase KPC-3 in Escherichia coli 82 TR assessed as potentiation of ceftazidime-induced antibacterial activity by measuring ceftazidime MIC at 16 mg/L incubated for 18 hrs by broth dilution method (reference value: […] mg/L)
[13] = molecular target: Class A carbapenemase KPC-2 (Escherichia coli) (UniProt A8DS27); assay: Inhibition of beta lactamase KPC-2 in Escherichia coli 76 assessed as potentiation of meropenem-induced antibacterial activity by measuring meropenem MIC at 16 mg/L incubated for 18 hrs by broth dilution method (reference value: >[…] mg/L)
[14] = system: Pseudomonas aeruginosa; assay: Inhibition of beta lactamase OXA-15 in Pseudomonas aeruginosa 852 assessed as potentiation of ceftazidime-induced antibacterial activity by measuring ceftazidime MIC at 16 mg/L incubated for 18 hrs by broth dilution method (reference value: >[…] mg/L)
[15] = system: Pseudomonas aeruginosa; assay: Inhibition of beta lactamase VIM in Pseudomonas aeruginosa 698 assessed as potentiation of ceftazidime-induced antibacterial activity by measuring ceftazidime MIC at 16 mg/L incubated for 18 hrs by broth dilution method (reference value: […] mg/L)
[16] = system: Klebsiella pneumoniae 700603; assay: as §1, with “ceftazidime-induced” for “cefotaxime-induced”, “ceftazidime” for “cefotaxime”, “(Rvb=13” for “(Rvb=19”; procedure, shortened: as §2
[17] = system: Escherichia coli; assay: Inhibition of beta lactamase KPC-3 in Escherichia coli 82 TR assessed as potentiation of meropenem-induced antibacterial activity by measuring meropenem MIC at 16 mg/L incubated for 18 hrs by broth dilution method (reference value: 2 mg/L)
[18] = molecular target: Class A carbapenemase KPC-2 (Escherichia coli) (UniProt A8DS27); assay: Inhibition of beta lactamase KPC-2 in Escherichia coli 76 assessed as potentiation of ceftazidime-induced antibacterial activity by measuring ceftazidime MIC at 16 mg/L incubated for 18 hrs by broth dilution method (reference value: >[…] mg/L)
[19] = system: Escherichia coli; assay: Inhibition of beta lactamase CMY-2 in Escherichia coli 77 assessed as potentiation of ceftazidime-induced antibacterial activity by measuring ceftazidime MIC at 16 mg/L incubated for 18 hrs by broth dilution method (reference value: […] mg/L)
[20] = Cytotoxicity against human MRC5 cells assessed as cell viability at 16 ug/ml incubated for 72 hrs by MTT assay; assay type: cell-based; conditions: read-out: Activity
Procedure, shortened: (§3)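 MRC-5 pd30 human fibroblasts grown in MEM with 10% FBS, 2 mM L-glutamine, penicillin/streptomycin and 1% non-essential amino acids at 37 °C, 5% CO2. Exponentially growing cells trypsinized and seeded at 8×10^3 cells/well, then dosed 18 h later with 2-fold dilutions (0.5% DMSO final) for 72 h. MTT (1 mg/ml final) added for 1 h at 37 °C, formazan dissolved in DMSO, OD read at 570 nm. Four replicates, expressed as % viable versus control.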

[21] = Cytotoxicity against human MRC5 cells assessed as cell viability at 8 ug/ml incubated for 72 hrs by MTT assay; assay type: cell-based; conditions: read-out: Activity; procedure, shortened: as §3
[22] = Cytotoxicity against human MRC5 cells assessed as cell viability at 2 ug/ml incubated for 72 hrs by MTT assay; assay type: cell-based; conditions: read-out: Activity; procedure, shortened: as §3
[23] = Cytotoxicity against human MRC5 cells assessed as cell viability at 1 ug/ml incubated for 72 hrs by MTT assay; assay type: cell-based; conditions: read-out: Activity; procedure, shortened: as §3
[24] = Cytotoxicity against human MRC5 cells assessed as cell viability at 4 ug/ml incubated for 72 hrs by MTT assay; assay type: cell-based; conditions: read-out: Activity; procedure, shortened: as §3

Row | SMILES | MIC [1] [µg/mL] | MIC [2] [µg/mL] | inhibition zone (IZ) [3] [mm] | MIC [4] [µg/mL] | MIC [5] [µg/mL] | MIC [6] [µg/mL] | MIC [7] [µg/mL] | MIC [8] [µg/mL] | MIC [9] [µg/mL] | inhibition zone (IZ) [10] [mm] | inhibition zone (IZ) [11] [mm] | MIC [12] [µg/mL] | MIC [13] [µg/mL] | MIC [14] [µg/mL] | MIC [15] [µg/mL] | inhibition zone (IZ) [16] [mm] | MIC [17] [µg/mL] | MIC [18] [µg/mL] | MIC [19] [µg/mL] | viability at 72 h, 16 ug/ml [20] [%] | also measured
1 | C[Si]1(C)OB(O)c2c(F)c(F)c(F)c(F)c21 | > 64 | > 64 | 19 | > 64 | 64 | 64 | 64 | > 64 | 32 | 13 | 11 | 32 | > 64 | > 64 | 64 | 13 | 2 | > 64 | 16 |  | 
2 | C[Si]1(C)OB(O)c2ccc(B(O)O)cc21 | 64 | > 64 | 19 | > 64 | 64 | 64 | 32 | 32 | 8 | 18 | 18 | 32 | > 64 | > 64 | 64 | 13 | 0.25 | > 64 | 8 | 120 | viability at 72 h, 8 ug/ml [21]: 126%; viability at 72 h, 2 ug/ml [22]: 124%; viability at 72 h, 1 ug/ml [23]: 117%; viability at 72 h, 4 ug/ml [24]: 129%
3 | C[Si]1(C)OB(O)c2ccc(F)c(F)c21 | > 64 | > 64 | 19 | > 64 | 32 | 64 | 64 | > 64 | 32 | 14 | 14 | 32 | > 64 | > 64 | 64 | 13 | 2 | > 64 | 16 | 99 | viability at 72 h, 8 ug/ml [21]: 111%; viability at 72 h, 2 ug/ml [22]: 113%; viability at 72 h, 1 ug/ml [23]: 114%; viability at 72 h, 4 ug/ml [24]: 111%
4 | C[Si]1(C)OB(O)c2c(F)c3c(c(F)c21)B(O)OC3 | 64 | > 64 | 19 | > 64 | 64 | > 64 | 64 | > 64 | 32 | 12 | 11 | 32 | > 64 | > 64 | 64 | 13 | 2 | > 64 | 32 |  | 
5 | C[Si]1(C)OB(O)c2cc3c(c(F)c21)COB3O | > 64 | > 64 | 19 | > 64 | 32 | > 64 | 64 | > 64 | 32 | 12 | 16 | 32 | > 64 | > 64 | 64 | 13 | 1 | > 64 | 16 | 100 | viability at 72 h, 8 ug/ml [21]: 105%; viability at 72 h, 2 ug/ml [22]: 116%; viability at 72 h, 1 ug/ml [23]: 112%; viability at 72 h, 4 ug/ml [24]: 108%
